# Results published in ChEMBL document CHEMBL1146247, “Identification and characterization of 3-substituted pyrazolyl esters as alternate substrates for cathepsin B: the confounding effects of DTT and cysteine in biological assays” (Bioorg Med Chem Lett, 2007).
# Experiments:
# Cathepsin B [1] = molecular target: T1, Cathepsin B (Homo sapiens, UniProt P07858); experiment: Inhibition of human liver cathepsin B
# In short: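 Enzyme activated 15 min in assay buffer (100 mM Na/K phosphate pH 6.8, 1 mM EDTA, 2 mM DTT), then incubated 1 h at room temperature with 15 µM Z-Arg-Arg-AMC and compound. Compound given as 16 2-fold dilutions, 50 µM to 1.5 nM. AMC fluorescence read at ex 355/em 460 nm. Triplicate plates gave three independent IC50 values.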
# Cathepsin B [2] = molecular target: T1, Cathepsin B; experiment: Inhibition of human liver cathepsin B pre-incubated for 24 hrs in non-buffer solution without DTT
# In short: (§1)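 Compound held 2, 17 or 24 h in non-buffered solution without DTT before testing. It was then assayed against 0.1 nM activated cathepsin B with 15 µM Z-Arg-Arg-AMC for 1 h at room temperature. Read-out was AMC fluorescence at ex 355/em 460 nm. IC50 came from 16 2-fold dilutions.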
# Cathepsin B [3] = molecular target: T1, Cathepsin B; experiment: Inhibition of human liver cathepsin B pre-incubated for 2 hrs in assay buffer with DTT
# In short: (§2)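 Compound held 2, 17 or 24 h in assay buffer (phosphate pH 6.8, with DTT) before testing. It was then incubated with 0.1 nM cathepsin B in 100 mM buffer with 2 mM DTT, 1 mM EDTA and 15 µM Z-Arg-Arg-AMC for 1 h at room temperature. Read-out was AMC fluorescence (ex 355/em 460). IC50 came from 16 2-fold dilutions.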
# Cathepsin B [4] = molecular target: T1, Cathepsin B; experiment: Inhibition of human liver cathepsin B pre-incubated for 17 hrs in assay buffer with DTT; in short: as §2
# Cathepsin B [5] = molecular target: T1, Cathepsin B; experiment: Inhibition of human liver cathepsin B pre-incubated for 17 hrs in buffer without DTT
# In short: (§3)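 Compound held 2, 17 or 24 h in phosphate assay buffer pH 6.8 lacking DTT before testing. It was then run in the standard assay: 0.1 nM activated cathepsin B, 15 µM Z-Arg-Arg-AMC, 1 h at room temperature. Read-out was AMC fluorescence at 355/460 nm. IC50 came from a 16-point 2-fold dilution curve.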
# [6] = Stability of compound in presence of cathepsin B after 15 mins; format: ADME; details: read-out: Stability
# In short: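 Stoichiometric incubation of ester (10 μM, 1 equiv) with activated cathepsin B (20 μM, 2 equiv) under standard assay conditions (100 mM sodium-potassium phosphate pH 6.8, 1 mM EDTA, 2 mM DTT); parallel run without enzyme. After 15 min, remaining parent and conversion to pyrazolone by-product measured by LC–MS, 6.5 min run.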
# Cathepsin B [7] = molecular target: T1, Cathepsin B; experiment: Inhibition of human liver cathepsin B pre-incubated for 17 hrs in non-buffer solution without DTT; in short: as §1
# Cathepsin B [8] = molecular target: T1, Cathepsin B; experiment: Inhibition of human liver cathepsin B pre-incubated for 2 hrs in buffer without DTT; in short: as §3
# Cathepsin B [9] = molecular target: T1, Cathepsin B; experiment: Inhibition of human liver cathepsin B pre-incubated for 24 hrs in buffer without DTT; in short: as §3
# Cathepsin B [10] = molecular target: T1, Cathepsin B; experiment: Inhibition of human liver cathepsin B pre-incubated for 24 hrs in assay buffer with DTT; in short: as §2
# Cathepsin B [11] = molecular target: T1, Cathepsin B; experiment: Inhibition of human liver cathepsin B pre-incubated for 2 hrs in non-buffer solution without DTT; in short: as §1
structure (smiles),measurement,setting,value
COc1ccc(S(=O)(=O)n2nc(OC(=O)c3cccs3)cc2N)cc1,IC50,Cathepsin B [1],690 nM
Cc1ccc(S(=O)(=O)n2nc(OC(=O)c3cccs3)cc2N)cc1,IC50,Cathepsin B [1],1990 nM
Nc1cc(OC(=O)c2ccco2)nn1S(=O)(=O)c1ccc(F)cc1,IC50,Cathepsin B [1],1260 nM
Cc1ccc(S(=O)(=O)n2nc(OC(=O)c3ccco3)cc2N)cc1,IC50,Cathepsin B [1],1750 nM
Nc1cc(OC(=O)c2cccs2)nn1S(=O)(=O)c1ccccc1,IC50,Cathepsin B [2],5000 nM
same,IC50,Cathepsin B [3],9000 nM
same,IC50,Cathepsin B [4],45400 nM
same,IC50,Cathepsin B [5],700 nM
same,remaining at 0.25 h,[6],50%
same,IC50,Cathepsin B [7],1800 nM
same,IC50,Cathepsin B [8],1400 nM
same,IC50,Cathepsin B [9],3200 nM
same,IC50,Cathepsin B [10],> 50000 nM
same,IC50,Cathepsin B [11],1700 nM
same,IC50,Cathepsin B [1],250 nM
Nc1cc(OC(=O)c2cccs2)nn1S(=O)(=O)c1ccc(F)cc1,IC50,Cathepsin B [1],440 nM
